Compound activity from PubChem BioAssay.
SENP8 block-1 = SENP8 protease inhibition. Q96LD8. purified SENP8, Z-RLRGG-aminoluciferin cleavage, luminescence. inhibition, % at 10 µM. 330,000 compounds, 1.2% hits; in the data active = inhibition above about 50%
NRP1-CendR mod = NRP-1/CendR interaction modulation | inhibition, % at 25 µM | FAM-RPARPAR peptide binding to NRP-1, fluorescence polarization | 360,000 compounds, 0.85% hits | O14786;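 active = inhibition or corrected inhibition above about 18%, plus a signal ratio from 0.5 to 1.5, limit read from the data, passing the limit was not always enough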
SENP6 inh = inhibitors of human SENP6 protease; Recombinant SENP6 catalytic domain, aminoluciferin luminescence; inhibition, % at 10 µM; 330,000 compounds, 1.8% hits;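 active = inhibition above about 50% at the single tested dose, limit read from the data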;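 note: plate controls were DMSO wells with enzyme for no effect and DMSO wells lacking enzyme for full effect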
SENP7 block = inhibitors of human SENP7 protease | recombinant SENP7, Z-RLRGG-aminoluciferin luminescence, 40 min | inhibition, % at 5 µM | 330,000 compounds, 1.5% hits | AID 434973;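 active = inhibition above about 50% at the single test dose, limit read from the data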;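 note: plate controls were DMSO with enzyme for no effect and no enzyme buffer wells for full effect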
SENP8 block-2 = blocks human SENP8 cleavage of Nedd8 substrate; 360,000 compounds, 0.64% hits; recombinant SENP8, Nedd8 substrate fluorescence; inhibition, % at 20 µM; Q96LD8; in the data active = inhibition mostly above about 40%, no sharp cut-off; inactive = mostly below about 27%
SENP1 inh = SENP1 (human) catalytic domain inhibition | 360,000 compounds, 0.21% hits | inhibition, % at 10 µM | recombinant SENP1 catalytic domain, CyPet-SUMO1-YPet FRET cleavage | AID 624204 | Q9P0U3;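 active = inhibition at least 30% at 10 µM, raw YFP signal under a set limit, fluorescence ratio 0.5 to 1.5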;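 note: 0% = enzyme with DMSO and 100% = no enzyme wells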
Target sequence (Q9P0U3 419-644 limits assumed): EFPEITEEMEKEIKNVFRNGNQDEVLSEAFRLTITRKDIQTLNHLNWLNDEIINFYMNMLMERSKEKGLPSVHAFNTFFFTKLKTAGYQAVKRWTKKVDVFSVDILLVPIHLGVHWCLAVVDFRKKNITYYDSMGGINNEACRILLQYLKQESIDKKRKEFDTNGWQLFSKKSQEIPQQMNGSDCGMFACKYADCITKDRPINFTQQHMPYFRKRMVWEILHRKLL
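Assay system – human recombinant His6-tagged SENP1 catalytic domain enzyme · Input – SENP1 enzyme, 20 pM final · Buffer or medium – Tris pH 8 buffer plus EDTA, NaCl, BME, BSA, NP40, catalase · Schedule – 50 min reaction at room temperature · Technique – FRET read of cyan and yellow fluorescence · Control set – no-enzyme wells low, DMSO-plus-enzyme wells high control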
SENP8 confirm = confirmation of human SENP8 protease inhibitors; inhibition, % at 12.5 µM; AID 488912; 6,200 compounds, 40% hits; shares compounds with SENP7 block; Recombinant SENP8, Z-RLRGG-aminoluciferin luminescence, 60 min;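 active = mean inhibition across replicates above about 50%, limit read from the data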
SENP6 conf = human SENP6 inhibition, confirmed. shares compounds with SENP7 block. recombinant SENP6, Z-RLRGG-aminoluciferin luminescence. inhibition, % at 12.5 µM. 6,200 compounds, 58% hits
SENP7 confirm = human SENP7 inhibition, confirmed; shares compounds with SENP7 block; recombinant SENP7, Z-RLRGG-aminoluciferin luminescence, 40 min; inhibition, % at 12.5 µM; 6,200 compounds, 69% hits; AID 488917
Casp3 SENP sel = caspase-3 inhibition (SENP selectivity assay); shares compounds with SENP7 block; purified caspase-3, Z-DEVD-aminoluciferin luminescence, 60 min; inhibition, % at 12.5 µM; 6,200 compounds, 60% hits;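 active = mean inhibition above about 50%, limit read from the data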;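 note: plate controls were enzyme with DMSO for no effect and wells without caspase-3 for full effect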
Target sequence (P42574 28-227 limits assumed): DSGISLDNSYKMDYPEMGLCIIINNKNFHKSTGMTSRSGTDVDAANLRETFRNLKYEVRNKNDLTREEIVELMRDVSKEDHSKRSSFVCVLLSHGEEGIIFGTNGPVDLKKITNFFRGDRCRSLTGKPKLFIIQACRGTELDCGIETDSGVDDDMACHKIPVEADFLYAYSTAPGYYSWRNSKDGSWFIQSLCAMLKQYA
SENP luc ctr = interferes with luciferase luminescence in SENP counter-screen; AID 488919; inhibition, % at 12.5 µM; 6,200 compounds, 39% hits; Pre-incubated SENP8/Z-RLRGG-aminoluciferin, luciferase luminescence interference; shares compounds with SENP7 block;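 active = mean inhibition above about 50% when retested at one dose, limit read from the data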;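 note: plate controls were DMSO wells with completed reaction for no effect and substrate without enzyme for full effect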
* hit, by the source's call; x = no result given. Rows were chosen to be rich in hits. Some 3.3% of all compounds tested hit in one or more screens of this group.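 Rule for the calls, unless noted: active = mean inhibition above about 50% in the one-dose retest (limit read from the data); inactive = the rest.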

SMILES	SENP8 block-1	NRP1-CendR mod	SENP6 inh	SENP7 block	SENP8 block-2	SENP1 inh	SENP8 confirm	SENP6 conf	SENP7 confirm	Casp3 SENP sel	SENP luc ctr
Cc1ccc(NC(=O)C(=O)NNC(=O)c2cccs2)cc1	55*	-8	57*	41	1	2	-23	36	79*	83*	17
O=C(NCCN1CCc2ccccc2C1)Nc1ccc(F)cc1	-13	5	-4	-12	26	-4	x	x	x	x	x
Fc1cccc(/C=N/Nc2ccc3ccccc3n2)c1	91*	0	95*	95*	-107	0	94*	94*	100*	82*	40
CC(=O)C1=CCC(c2ccc(Cl)c(Cl)c2)N(S(=O)(=O)c2ccc(C)cc2)C1 (configuration not stated)	x	-21	x	x	9	0	x	x	x	x	x
COCCn1c(C)cc(C(=O)COC(=O)c2cccnc2SC)c1C	78*	13	87*	85*	7	0	86*	86*	98*	91*	69*
CN(Cc1ccccc1)C(=O)c1cccc(NC(=O)Cc2ccc(NC(=O)C3CCCN(C(=O)C4CCCC4)C3)cc2)c1 (configuration not stated)	x	1	x	x	1	0	x	x	x	x	x
O=C(Nc1ccccc1)c1ccc(COc2ccccc2)cc1	-9	6	44	64*	3	1	-26	-12	-4	-1	-5
Clc1ccc2oc(-c3ccccc3)nc2c1	63*	2	-43	83*	8	2	10	55*	91*	26	2
O=C1NC(Cc2ccccc2)c2nc3ccc(F)cc3c(=O)n2-c2cc3ccccc3cc21 (configuration not stated)	x	-6	x	x	4	-1	x	x	x	x	x
CN(Cc1ccc(C(C)(C)C)cc1)C(=O)c1ccc2c(c1)OCO2	-3	-4	-12	5	9	2	x	x	x	x	x
CCCc1cc(=O)oc2cc(C)cc(OCC(=O)N3C[C@H]4C[C@@H](C3)c3cccc(=O)n3C4)c12	x	-7	x	x	-166	3	x	x	x	x	x
O=C(OCC(=O)c1c[nH]c2ccccc12)c1ccc(F)c(S(=O)(=O)N2CCOCC2)c1	x	-8	x	x	0	-7	x	x	x	x	x
COc1cccc(CNC(=O)[C@@H]2CCCN2C(=O)[C@H]2CCCCN2C(=O)c2cccc(OC)c2)c1	x	-6	x	x	14	1	x	x	x	x	x
Clc1ccccc1N=C1NN=C(c2cccs2)CS1	77*	-18	68*	74*	-6	2	85*	86*	97*	69*	77*
COc1ccc2c(c1)CC/C2=N\NC(=O)c1ccccc1	-13	13	1	-13	3	-3	x	x	x	x	x
c1ccc(Nc2nc(-c3ccccn3)cs2)cc1	38	11	-3	60*	-16	7	60*	61*	88*	54*	76*
COc1cccc(C(=O)NCC[N+](C)(C)C)c1	x	-10	x	x	4	2	x	x	x	x	x
O=C(COC(=O)c1cc(=O)[nH]c2ccccc12)Nc1nc(-c2ccc(F)cc2)cs1	x	4	x	x	-192	3	x	x	x	x	x
c1ccc(COc2ccc(-c3csnn3)cc2)cc1	41	-14	66*	73*	25	4	6	14	24	21	7
Cc1ccnc(N2C(=O)c3ccccc3C2O)c1 (configuration not stated)	81*	-5	85*	90*	-1	-3	82*	82*	98*	96*	88*
COCCNc1nc(NCc2ccc(C(C)C)cc2)c2sccc2n1	x	8	x	x	9	2	x	x	x	x	x
CN1CCC(N2CCN(C3CN(Cc4ccc(F)cc4)S(=O)(=O)C3)CC2)CC1 (configuration not stated)	x	11	x	x	14	4	x	x	x	x	x
O=C1N/C(=C\c2ccc(O)cc2)C(=O)c2ccccc21	94*	-3	96*	85*	25	15	93*	97*	97*	84*	40
